Source: ChEMBL document CHEMBL3877283, “Antitubercular activity of 1,2,3-triazolyl fatty acid derivatives” (Eur J Med Chem, 2017)
In brackets after ≈: the same amount, converted by molar mass.

Key:
Format in all cases: functional
[1] = test system: Mycobacterium tuberculosis; assay: Antimycobacterial activity against rifampicin/isoniazid/pyrazinamide resistant Mycobacterium tuberculosis isolate 501 measured after 5 days by MTT dye based two-fold microdilution method; settings: isolate 501, 120 h
How it was run: (§1)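 Two-fold serial dilution in 96-well plates in Middlebrook 7H9 with 10% ADS and 1% glycerol (7H9-ADS-G). DMSO stocks were diluted to a top concentration of 100 μg/mL and down to 0.8 μg/mL, run in duplicate. Wells received mid-log bacilli in 7H9-ADS-G, incubated 5 days at 37 °C, then MTT for 24 h. MIC is the lowest concentration blocking yellow-to-purple change. Rifampicin was the control.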

[2] = test system: Mycobacterium tuberculosis; assay: Antimycobacterial activity against isoniazid/streptomycin resistant Mycobacterium tuberculosis isolate 780 measured after 5 days by MTT dye based two-fold microdilution method; settings: isolate 780, 120 h; how it was run: as §1
[3] = test system: Mycobacterium tuberculosis; assay: Antimycobacterial activity against rifampicin-resistant Mycobacterium tuberculosis isolate 925 measured after 5 days by MTT dye based two-fold microdilution method; settings: isolate 925, 120 h; how it was run: as §1
[4] = test system: Mycobacterium tuberculosis; assay: Antimycobacterial activity against rifampicin-resistant Mycobacterium tuberculosis isolate 277 measured after 5 days by MTT dye based two-fold microdilution method; settings: isolate 277, 120 h; how it was run: as §1
[5] = test system: Mycobacterium tuberculosis; assay: Antimycobacterial activity against rifampicin-resistant Mycobacterium tuberculosis isolate 300 measured after 5 days by MTT dye based two-fold microdilution method; settings: isolate 300, 120 h; how it was run: as §1
[6] = test system: Mycobacterium tuberculosis; assay: Antimycobacterial activity against isoniazid/streptomycin resistant Mycobacterium tuberculosis isolate 914 measured after 5 days by MTT dye based two-fold microdilution method; settings: isolate 914, 120 h; how it was run: as §1
[7] = test system: Mycobacterium tuberculosis; assay: Antimycobacterial activity against rifampicin/streptomycin resistant Mycobacterium tuberculosis isolate 675 measured after 5 days by MTT dye based two-fold microdilution method; settings: isolate 675, 120 h; how it was run: as §1
[8] = test system: Mycobacterium tuberculosis; assay: Antimycobacterial activity against isoniazid/streptomycin resistant Mycobacterium tuberculosis isolate 681 measured after 5 days by MTT dye based two-fold microdilution method; settings: isolate 681, 120 h; how it was run: as §1
[9] = test system: Mycobacterium tuberculosis; assay: Antimycobacterial activity against isoniazid resistant Mycobacterium tuberculosis isolate 277b measured after 5 days by MTT dye based two-fold microdilution method; settings: 120 h; how it was run: as §1
[10] = test system: Mycobacterium tuberculosis; assay: Antimycobacterial activity against isoniazid/streptomycin resistant Mycobacterium tuberculosis isolate 396 measured after 5 days by MTT dye based two-fold microdilution method; settings: isolate 396, 120 h; how it was run: as §1
[11] = test system: Mycobacterium tuberculosis; assay: Antimycobacterial activity against rifampicin/isoniazid/pyrazinamide resistant Mycobacterium tuberculosis isolate 122 measured after 5 days by MTT dye based two-fold microdilution method; settings: isolate 122, 120 h; how it was run: as §1
[12] = test system: Mycobacterium tuberculosis; assay: Antimycobacterial activity against rifampicin-resistant Mycobacterium tuberculosis isolate 110 measured after 5 days by MTT dye based two-fold microdilution method; settings: isolate 110, 120 h; how it was run: as §1
[13] = test system: Mycobacterium tuberculosis; assay: Antimycobacterial activity against isoniazid resistant Mycobacterium tuberculosis isolate 620 measured after 5 days by MTT dye based two-fold microdilution method; settings: isolate 620, 120 h; how it was run: as §1
[14] = test system: Mycobacterium tuberculosis; assay: Antimycobacterial activity against rifampicin-resistant Mycobacterium tuberculosis isolate 958 measured after 5 days by MTT dye based two-fold microdilution method; settings: isolate 958, 120 h; how it was run: as §1

CCCCCCCCc1cn(CC(=O)OCC)nn1
MIC [1]: 3.7 µM (≈ 0.989 µg/mL)
MIC [2]: 1.9 µM (≈ 0.508 µg/mL)
MIC [3]: 1.9 µM (≈ 0.508 µg/mL)
MIC [4]: 1.9 µM (≈ 0.508 µg/mL)
MIC [5]: 1.9 µM (≈ 0.508 µg/mL)
MIC [6]: 1.9 µM (≈ 0.508 µg/mL)
MIC [7]: 1.9 µM (≈ 0.508 µg/mL)
MIC [8]: 1.9 µM (≈ 0.508 µg/mL)
MIC [9]: 1.9 µM (≈ 0.508 µg/mL)
MIC [10]: 1.9 µM (≈ 0.508 µg/mL)
MIC [11]: 0.9 µM (≈ 0.241 µg/mL)
MIC [12]: 1.9 µM (≈ 0.508 µg/mL)
MIC [13]: 1.9 µM (≈ 0.508 µg/mL)
MIC [14]: 1.9 µM (≈ 0.508 µg/mL)
